# In the library only some 3.5% were active in any assay of this set; here they are far more common.
# DENV2 CPE rescue: inhibitors of DENV2 cytopathic effect, primary screen, cell-based, plate reader, single concentration. CPE inhibition, % at 9.99 µM. DENV2-infected cells, cytopathic effect rescue. 350,000 tested, 1.7% active; in the data active = CPE inhibition above about 20%, passing the limit was not always enough; inconclusive = no clear call, values can overlap the other calls; tested in BHK-21 cells;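 note: 0% = median of neutral control wells and 100% = median of positive control wells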
# PGC1a acetyl inh: inhibitors of PGC1a acetylation signal, primary screen, cell-based, U2OS, AlphaScreen, inhibitor mode | AlphaScreen anti-acetyl-lysine; with virally co-expressed GCN5 acetyltransferase | inhibition, % at 15.6 µM | 350,000 tested, 0.17% active | AID 651687, 2012;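 active = every replicate shows inhibition of at least 40%; inconclusive = mean inhibition at least 40% but some replicate below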;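 note: 0% = neutral control wells and 100% = positive control wells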
# FN deposition inh: inhibitors of fibronectin matrix deposition, primary screen, AH1F cells, Alexa488-fibronectin fluorescence, plate reader; AH1F fibroblasts, overnight; inhibition, % at 12.6 µM; 350,000 tested, 0.086% active; AID 743247, 2014;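 active = mean inhibition across replicates of 30% or more, regardless of how many single replicates reach that level; inconclusive = mean under 30% yet at least half of replicates reach 30%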;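 note: positive control wells lacked labelled fibronectin entirely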
#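 Measured by – fluorescence 485/525 nm · System – AH1F fibroblast monolayer, labelled fibronectin deposition · Amount – 10000 cells per well · Buffer or medium – serum-reduced DMEM (2% serum) · Doses – single dose, pinned · Also added – fluorescent fibronectin at 24 nM final · Schedule – 1 h cell attachment, overnight exposure to compound and label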
# PglD inh: C. jejuni PglD acetyltransferase inhibitors, primary screen, biochemical, DTNB colorimetric, single point. inhibition, % at 12.5 µM. AID 602405, 2012. 360,000 tested, 0.098% active. UDP-N-acetylbacillosamine N-acetyltransferase PglD (Campylobacter jejuni). purified PglD enzyme, DTNB colorimetric CoA detection; in the data active = inhibition above about 16%, passing the limit was not always enough; inconclusive = no clear call, values can overlap the other calls
# rRNA inh HTS: reduced GFP signal of wild-type E. coli, primary screen, bacterial rRNA inhibitor project, GFP/RFP fluorescence, OD600, single point; 350,000 tested, 1.6% active; E. coli WT GFP vs humanized-ribosome RFP mutants, 24 h; stronger effect = lower value; DMSO median 0, no signal -100; GFP signal change (wild-type ribosome), % (test concentration not listed);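 active = significant combined selectivity score with lowered wild-type GFP, culture density cut under 30%, mutant RFP and density less affected; inactive = any of these conditions unmet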
# Env fusion inh: inhibitors of HIV-1 Env-driven cell-cell fusion, primary screen, HeLa-JRFL effector, CEM21 target cells, luciferase; 360,000 tested, 1.1% active; inhibition, % at 12.3 µM; AID 651610, 2012;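 active = mean replicate inhibition score of at least 50 and every replicate individually at or above 50; inconclusive = only one of the two criteria met; inactive = mean below 50 and not all replicates reaching 50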;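 note: 0% = plate neutral controls and 100% = maraviroc near 300 nM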
# * marks the source's active call; other numbers are inactive results; u = inconclusive; x = no result given; [ ] = another dose, or the depositor's remark.
SMILES,DENV2 CPE rescue,PGC1a acetyl inh,FN deposition inh,PglD inh,rRNA inh HTS,Env fusion inh
C#CCN(C[C@@H]1[C@@H](OC(=O)NCc2ccco2)[C@@H](OC(=O)NCc2ccco2)Cn2c(=O)ccc(=O)n21)S(=O)(=O)c1ccc(C)cc1,-8.7,-23.3,6.5,1.1,x,29.0
Cn1c(=O)[nH]c(=O)c2c1nc(N1CCNCC1)n2Cc1cccc2ccccc12,x,-10.8,3.2,2.7,x,58.2*
N#Cc1ccsc1NC(=O)CSc1nnnn1-c1ccc(O)cc1,9.5,11.4,4.8,x,-25.5*,-0.4
N#C[C@H]1[C@H](c2ccc(C#CC3CCCC3)cc2)[C@@H](CO)N1C(=O)Nc1ccc(F)cc1,-21.8,8.4,-10.0,0.3,-10.2,55.6*[16.7 µM]
Cc1ccc(CNC(=O)CCc2c(C)[nH]c(=O)c(C#N)c2C)cc1,u,x,-6.0,0.9,11.8,8.9
COc1ccc(-c2nc(CCl)cs2)cc1,3.6,-11.0,1.2,x,6.6,-24.5
Clc1ccc(C(c2nnnn2CCc2ccccc2)N2CCSCC2)cc1 (stereo not given),x,-10.7,-2.1,4.4,x,100.3*
Cc1noc(C)c1NC(=O)Nc1ccc2c(c1)CC(=O)N([C@@H](C)CO)C[C@H](C)[C@H](CN(C)C(=O)NC1CCCCC1)O2,x,8.1,-4.9,x,3.9,-56.1[16.7 µM]
Cc1ccc(S(=O)(=O)Nc2ccc3c(c2)C(=O)N([C@@H](C)CO)C[C@H](C)[C@H](CN(C)C(=O)NC2CCCCC2)O3)cc1,14.1,2.7,x,-0.7,2.9,x
CO[C@@H]1CN(C)C(=O)c2ccc(NC(=O)c3ccc(F)cc3)cc2OC[C@H](C)N(C(C)=O)C[C@H]1C,5.2,1.5,-0.3,1.1,1.3,x
CCn1c(SCc2nc(-c3ccc(OC)c(OC)c3)no2)nnc1-c1cccs1,4.6,-15.5,x,-1.7,-31.8*,x
Cc1ccc2nc3ccc(N4CCCC4)nn3c(=O)c2c1,x,1.8,x,-0.6,x,x
CNC[C@@H]1OCCCC[C@@H](C)Oc2ccc(NS(=O)(=O)c3ccc(Cl)cc3)cc2C(=O)N([C@@H](C)CO)C[C@H]1C,x,-16.1,x,x,1.5,8.4[16.7 µM]
CC(C)[C@@H]1C(=O)N[C@@H](c2ccc3c(c2)OCO3)CC=CC[C@@H](C)Oc2ccccc2C(=O)N1C (mixture of isomers),x,x,-14.3,x,2.4,x
COc1cccc(CN(C)C[C@@H]2OCc3cnnn3CCCC(=O)N([C@H](C)CO)C[C@@H]2C)c1,x,4.0,0.8,x,-0.2,22.4[16.7 µM]
C[C@H]1CN([C@@H](C)CO)C(=O)c2cc(-c3ccc(F)cc3)cnc2O[C@@H]1CN(C)C(=O)C1CCC1,13.6,-14.4,-7.3,3.1,-5.9,3.7[16.7 µM]
COc1ccc(/C=C2/SC(=S)N(CCC(=O)O)C2=O)cc1,x,-20.7,2.2,0.1,x,57.6*
CN1c2ccc(-c3cccc(C#N)c3)cc2[C@H]2[C@H](CCN2C(=O)NC2CCCCC2)[C@@H]1CO,8.5,1.8,-7.2,1.5,-2.5,x
COc1ccc(N2C(=O)C(CC(N)=O)N(NC(=O)c3cccc(OC)c3)C2=S)cc1 (stereo not given),30.8*,-2.3,-3.6,x,2.1,-30.8
c1ccc(CCSc2ncnc3nc[nH]c23)cc1,7.5,3.4,4.8,-4.1,-10.7,-2.8
C[C@@H]1CCCCO[C@@H](CN(C)C)[C@H](C)CN([C@H](C)CO)C(=O)c2cc(NS(=O)(=O)c3ccccc3)ccc2O1,x,-0.5,-6.6,-0.8,3.3,-12.9[16.7 µM]
COc1ccc(CCN2C(=O)c3[nH]nc(-c4ccccc4O)c3C2c2cccc(O)c2)cc1OC (stereo not given),x,-4.3,-10.0,x,x,75.5*

# Assay outcomes (PubChem)
